Eight compounds from ChEMBL document CHEMBL2401665, “Design, synthesis and biological studies of novel tubulin inhibitors” (Bioorg Med Chem Lett, 2013) can be followed below.

Test [1] relates to MDA-MB-231. Nature of the test: Cytotoxicity against hormone-independent human MDA-MB-231 cells assessed as growth inhibition by MTS assay. Type of test: functional, cell-based. The gist of the method:
(§1)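 Cells seeded at 2,500 per well and exposed to a range of compound concentrations. Read-out is the MTS assay […]. IC50 is the mean of 3 independent experiments, each run in triplicate.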
In general terms: Tetrazolium dyes change colour on reduction, which living cells bring about.

Test [2] relates to PC-3. Nature of the test: Cytotoxicity against hormone-independent human PC3 cells assessed as growth inhibition by MTS assay. In kind it is functional, cell-based. The gist of the method:
as §1

For test [3], the target named is Tubulin (Sus scrofa, UniProt P02554+P02550). The test is described as follows: Inhibition of porcine brain tubulin polymerization.

As a reminder, the IC50 is the concentration needed to halve the response being measured. For `COc1ccc2c(c1)oc(=O)n2C(=O)c1cc(OC)c(OC)c(OC)c1`, the IC50 in test [1] and in test [2] was above 20000 nM throughout.
Regarding `COc1ccc2c(c1)NC(=O)/C2=C/c1cc(OC)c(OC)c(OC)c1`, the IC50 in test [1] worked out at 0.88 nM.
On to `COc1ccc2c(c1)C(=O)C(=O)N2Cc1cc(OC)c(OC)c(OC)c1`, for which the figures for the IC50 in test [1], in test [3] and in test [2] were 935 nM, “ND(Insoluble)” and 318 nM, respectively.
In the same order, the values of `COc1ccc2c(c1)[nH]c(=O)n2Cc1cc(OC)c(OC)c(OC)c1` are 52.8 nM, 16400 nM and 44.2 nM.
Regarding `COc1ccc2c(c1)oc(=O)n2Cc1cc(OC)c(OC)c(OC)c1`, the figures for the IC50 in test [1], in test [3] and in test [2] were 4520 nM, above 40000 nM and 4490 nM, respectively.
In the same order, the values of `COc1ccc2c(c1)CC(=O)N2Cc1cc(OC)c(OC)c(OC)c1` are 193 nM, 31200 nM and 165 nM.
Regarding `COc1ccc2c(c1)[nH]c(=O)n2C(=O)c1cc(OC)c(OC)c(OC)c1`, the IC50 in test [1] is 108 nM; in test [3], 19140 nM; in test [2], 126 nM.
In the same order, the values of `COc1ccc2c(c1)n(C)c(=O)n2Cc1cc(OC)c(OC)c(OC)c1` are 3030 nM, above 40000 nM and 555 nM.
